# Test results reported in ChEMBL document CHEMBL3627607, “A Novel Pyrazolopyridine with in Vivo Activity in Plasmodium berghei- and Plasmodium falciparum-Infected Mouse Models from Structure-Activity Relationship Studies around the Core of Recently Identified Antimalarial Imidazopyridazines” (J Med Chem, 2015).
# Key:
# Plasmodium falciparum [1] = test: Antiplasmodial activity against drug sensitive Plasmodium falciparum NF54 infected in human erythrocytes after 48 hrs by [3H]-hypoxanthine incorporation assay; type: functional, organism-based
# [2] = Selectivity index, ratio of IC50 for CHO cells to IC50 for multidrug resistant Plasmodium falciparum K1; type: toxicity, cell-based; conditions: hamster, read-out: Ratio IC50
# [3] = Selectivity index, ratio of IC50 for CHO cells to IC50 for Plasmodium falciparum NF54; type: toxicity, cell-based; conditions: hamster, read-out: Ratio IC50
# [4] = Selectivity index, ratio of IC50 for African green monkey VERO cells to IC50 for multidrug resistant Plasmodium falciparum K1; type: toxicity, cell-based; conditions: read-out: Ratio IC50
# [5] = Selectivity index, ratio of IC50 for African green monkey VERO cells to IC50 for Plasmodium falciparum NF54; type: toxicity, cell-based; conditions: read-out: Ratio IC50
# Liver microsome [6] = test: Metabolic stability of the compound in human liver microsomes assessed as compound remaining at 0.1 uM after 30 mins by LC-MS/MS analysis; type: ADME; conditions: 0.5 h
# Liver microsome [7] = test: Metabolic stability of the compound in rat liver microsomes assessed as compound remaining at 0.1 uM after 30 mins by LC-MS/MS analysis; type: ADME; conditions: 0.5 h
# [8] = Metabolic stability of the compound in mouse liver microsomes assessed as compound remaining at 0.1 uM after 30 mins by LC-MS/MS analysis; type: ADME; conditions: 0.5 h
# [9] = biological target: Voltage-gated inwardly rectifying potassium channel KCNH2 (Homo sapiens, UniProt Q12809); test: Inhibition of human ERG potassium channel by ionworks patch-clamp electrophysiology assay
# Sequence of Voltage-gated inwardly rectifying potassium channel KCNH2 (Q12809 whole entry): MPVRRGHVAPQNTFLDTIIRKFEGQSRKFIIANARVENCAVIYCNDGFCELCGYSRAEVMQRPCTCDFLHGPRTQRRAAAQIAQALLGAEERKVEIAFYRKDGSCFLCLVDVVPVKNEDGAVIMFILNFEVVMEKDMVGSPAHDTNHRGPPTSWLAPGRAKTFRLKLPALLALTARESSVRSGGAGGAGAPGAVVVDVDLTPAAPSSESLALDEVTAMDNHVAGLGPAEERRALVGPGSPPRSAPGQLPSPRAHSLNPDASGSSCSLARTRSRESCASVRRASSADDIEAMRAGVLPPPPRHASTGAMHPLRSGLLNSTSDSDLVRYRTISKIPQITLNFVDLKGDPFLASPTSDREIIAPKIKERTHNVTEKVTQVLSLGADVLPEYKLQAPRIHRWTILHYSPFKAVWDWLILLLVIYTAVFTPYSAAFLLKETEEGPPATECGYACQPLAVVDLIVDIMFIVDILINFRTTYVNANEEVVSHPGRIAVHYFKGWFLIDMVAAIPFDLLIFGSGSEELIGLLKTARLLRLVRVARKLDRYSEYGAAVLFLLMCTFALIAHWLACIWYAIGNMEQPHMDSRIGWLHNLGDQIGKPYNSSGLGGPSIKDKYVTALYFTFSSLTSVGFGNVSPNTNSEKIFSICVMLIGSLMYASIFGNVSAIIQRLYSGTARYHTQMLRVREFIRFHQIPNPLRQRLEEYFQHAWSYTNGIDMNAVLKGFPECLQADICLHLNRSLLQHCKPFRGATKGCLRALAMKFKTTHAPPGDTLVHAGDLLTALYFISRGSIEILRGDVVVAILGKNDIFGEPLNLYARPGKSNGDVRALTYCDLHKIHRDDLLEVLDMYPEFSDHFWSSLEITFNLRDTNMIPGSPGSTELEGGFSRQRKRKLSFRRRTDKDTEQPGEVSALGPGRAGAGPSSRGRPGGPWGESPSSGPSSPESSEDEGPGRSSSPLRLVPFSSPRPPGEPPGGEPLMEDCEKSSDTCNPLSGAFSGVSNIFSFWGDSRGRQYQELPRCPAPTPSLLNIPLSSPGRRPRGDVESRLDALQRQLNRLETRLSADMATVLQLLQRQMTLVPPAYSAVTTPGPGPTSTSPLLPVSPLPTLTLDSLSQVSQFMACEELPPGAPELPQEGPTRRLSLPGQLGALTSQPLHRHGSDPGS
# Plasmodium berghei [10] = test: Antiplasmodial activity against Plasmodium berghei ANKA expressing GFP infected in mouse assessed as reduction of parasitemia level at 50 mg/kg, po qd for 4 days measured on day 4 post last dose by flow cytometric analysis relative to control; type: functional; design: scale not given: the % may be the effect or the level left
# Method in brief: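 Mice (n = 3) infected with GFP-transfected P. berghei ANKA. Test agents were suspended in HPMC vehicle (0.5% w/v hydroxypropylmethylcellulose, 0.5% v/v benzyl alcohol, 0.4% v/v Tween 80, 0.9% w/v NaCl in water). Dosed orally at 4, 24, 48 and 72 h post-infection. Parasitemia read by flow cytometry on day 4 (96 h), detection limit 0.1%. Activity = control-minus-treated mean % parasitemia, relative to control.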
# Plasmodium berghei [11] = test: Antiplasmodial activity against Plasmodium berghei ANKA expressing GFP infected in mouse assessed as means survival days at 50 mg/kg, po qd for 4 days; type: functional
# Method in brief: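 Mice (n = 3) infected with GFP-transfected P. berghei ANKA. Compounds dissolved or suspended in HPMC vehicle (0.5% w/v hydroxypropylmethylcellulose, 0.5% v/v benzyl alcohol, 0.4% v/v Tween 80, 0.9% w/v NaCl in water). Dosed orally 4, 24, 48 and 72 h after infection. Parasitemia read by flow cytometry (detection limit 0.1%). Survival recorded as mean survival time in days.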
# [12] = Drug level in mouse blood at 50 mg/kg, po after 1 hr; type: ADME, organism-based; conditions: read-out: Drug uptake
# Method in brief: (§1)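 Snapshot whole-blood levels of parent and its sulfone metabolite at 1, 4 and 24 h after the first 50 mg/kg oral dose. Samples came from the P. berghei-infected efficacy mice, dosed in HPMC suspension vehicle.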
# [13] = Drug level in mouse blood at 50 mg/kg, po after 4 hrs; type: ADME, organism-based; conditions: read-out: Drug uptake; method in brief: as §1
# [14] = (§2) Drug level in mouse blood at 50 mg/kg, po after 24 hrs; type: ADME, organism-based; conditions: blood, read-out: Drug uptake; method in brief: as §1
# [15] = Half life in rat at 5 mg/kg, iv; type: ADME, organism-based; conditions: in vivo
# [16] = Plasma clearance in rat at 5 mg/kg, iv; type: ADME, organism-based
# [17] = Volume of distribution in rat at 5 mg/kg, iv; type: ADME, organism-based; conditions: in vivo
# [18] = Half life in rat at 15 mg/kg, po; type: ADME, organism-based; conditions: in vivo
# [19] = Oral bioavailability in rat at 15 mg/kg; type: ADME, organism-based; conditions: in vivo
# Plasmodium berghei [20] = test: Antiplasmodial activity against sporozoite stage of Plasmodium berghei expressing luciferase infected in human HepG2-A16-CD81EGFP cells preincubated with cells for 18 hrs followed by protozoal infection measured after 48 hrs by bioluminescence assay; type: functional, organism-based
# Method in brief: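 HepG2 cells were pretreated 18 h with compound, then infected with freshly dissected luciferase-expressing P. berghei sporozoites. After a further 48 h with compound, viability of exoerythrocytic forms and of HepG2 host cells was read by bioluminescence.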
# Plasmodium falciparum [21] = test: Antiplasmodial activity against multidrug resistant Plasmodium falciparum K1 infected in human erythrocytes after 48 hrs by [3H]-hypoxanthine incorporation assay; type: functional, organism-based
# [22] = Half life in rat at 20 mg/kg, po; type: ADME, organism-based; conditions: in vivo
# [23] = Oral bioavailability in rat at 20 mg/kg; type: ADME, organism-based; conditions: in vivo
# Blood [24] = test: as §2; type: ADME, organism-based; conditions: in vivo, 24 h, BLD = below limit of detection; method in brief: as §1
# [25] = Half life in rat at 10 mg/kg, po; type: ADME, organism-based; conditions: in vivo
# [26] = Oral bioavailability in rat at 10 mg/kg; type: ADME, organism-based; conditions: in vivo
# [27] = Half life in rat at 3 mg/kg, iv; type: ADME, organism-based; conditions: in vivo
# [28] = Plasma clearance in rat at 3 mg/kg, iv; type: ADME, organism-based
# [29] = Volume of distribution in rat at 3 mg/kg, iv; type: ADME, organism-based; conditions: in vivo
# Blood [30] = test: Drug level in rat blood treated with 5-(3-(Cyclopropylsulfonyl)phenyl)-3-(4-(methylsulfinyl)-phenyl)pyrazolo[1,5-a]pyridine at 20 mg/kg, po and 5 mg/kg, iv by LC-MS/MS analysis; type: ADME, organism-based; conditions: in vivo
# Method in brief: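 Metabolites identified by LC-ESI-MS/MS in blood samples from the rat PK study (oral and intravenous dosing).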
# [31] = Cmax in Plasmodium falciparum 3D7 infected in non-myelodepleted NOD-SCID IL2Rgammanull mouse engrafted with human erythrocytes at 0.1 mg/kg, po; type: ADME, organism-based; design: dose 0.1 mg/kg, route oral; conditions: in vivo
# Method in brief: (§3)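 Engrafted NSG (scid IL2Rgc null) mice infected with P. falciparum were given one oral dose per day for four days. Blood was sampled to measure parent and its sulfone metabolite.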
# [32] = Tmax in Plasmodium falciparum 3D7 infected in non-myelodepleted NOD-SCID IL2Rgammanull mouse engrafted with human erythrocytes at 0.1 mg/kg, po; type: ADME, organism-based; conditions: in vivo; method in brief: as §3
# [33] = Cmax in Plasmodium falciparum 3D7 infected in non-myelodepleted NOD-SCID IL2Rgammanull mouse engrafted with human erythrocytes at 0.5 mg/kg, po; type: ADME, organism-based; design: dose 0.5 mg/kg, route oral; conditions: in vivo; method in brief: as §3
# [34] = Tmax in Plasmodium falciparum 3D7 infected in non-myelodepleted NOD-SCID IL2Rgammanull mouse engrafted with human erythrocytes at 0.5 mg/kg, po; type: ADME, organism-based; conditions: in vivo
# Method in brief: (§4)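 Humanized NSG mice infected with P. falciparum received one oral dose per day for 4 consecutive days. Blood was sampled for exposure, with levels of both parent and its main active metabolite measured. Tmax was taken from the blood concentration–time profile after oral dosing.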
# [35] = Cmax in Plasmodium falciparum 3D7 infected in non-myelodepleted NOD-SCID IL2Rgammanull mouse engrafted with human erythrocytes at 1.5 mg/kg, po; type: ADME, organism-based; design: dose 1.5 mg/kg, route oral; conditions: in vivo; method in brief: as §3
# [36] = Tmax in Plasmodium falciparum 3D7 infected in non-myelodepleted NOD-SCID IL2Rgammanull mouse engrafted with human erythrocytes at 1.5 mg/kg, po; type: ADME, organism-based; conditions: in vivo; method in brief: as §4
# [37] = Cmax in Plasmodium falciparum 3D7 infected in non-myelodepleted NOD-SCID IL2Rgammanull mouse engrafted with human erythrocytes at 10 mg/kg, po; type: ADME, organism-based; design: dose 10 mg/kg, route oral; conditions: in vivo; method in brief: as §3
# [38] = Tmax in Plasmodium falciparum 3D7 infected in non-myelodepleted NOD-SCID IL2Rgammanull mouse engrafted with human erythrocytes at 10 mg/kg, po; type: ADME, organism-based; conditions: in vivo; method in brief: as §4
# [39] = Cmax in Plasmodium falciparum 3D7 infected in non-myelodepleted NOD-SCID IL2Rgammanull mouse engrafted with human erythrocytes at 30 mg/kg, po; type: ADME, organism-based; design: dose 30 mg/kg, route oral; conditions: in vivo; method in brief: as §3
# [40] = Tmax in Plasmodium falciparum 3D7 infected in non-myelodepleted NOD-SCID IL2Rgammanull mouse engrafted with human erythrocytes at 30 mg/kg, po; type: ADME, organism-based; conditions: in vivo; method in brief: as §4
# [41] = AUC (0 to 23 hrs) in Plasmodium falciparum 3D7 infected in non-myelodepleted NOD-SCID IL2Rgammanull mouse engrafted with human erythrocytes at 30 mg/kg, po; type: ADME, organism-based; design: dose 30 mg/kg, time < 23 hr, route oral; conditions: in vivo; method in brief: as §3
# [42] = AUC (0 to 8 hrs) in Plasmodium falciparum 3D7 infected in non-myelodepleted NOD-SCID IL2Rgammanull mouse engrafted with human erythrocytes at 0.1 mg/kg, po; type: ADME, organism-based; design: time < 8 hr, dose 0.1 mg/kg, route oral; conditions: in vivo; method in brief: as §3
# [43] = AUC (0 to 23 hrs) in Plasmodium falciparum 3D7 infected in non-myelodepleted NOD-SCID IL2Rgammanull mouse engrafted with human erythrocytes at 0.5 mg/kg, po; type: ADME, organism-based; design: time < 23 hr, dose 0.5 mg/kg, route oral; conditions: in vivo; method in brief: as §3
# [44] = AUC (0 to 23 hrs) in Plasmodium falciparum 3D7 infected in non-myelodepleted NOD-SCID IL2Rgammanull mouse engrafted with human erythrocytes at 1.5 mg/kg, po; type: ADME, organism-based; design: time < 23 hr, dose 1.5 mg/kg, route oral; conditions: in vivo; method in brief: as §3
# [45] = AUC (0 to 23 hrs) in Plasmodium falciparum 3D7 infected in non-myelodepleted NOD-SCID IL2Rgammanull mouse engrafted with human erythrocytes at 10 mg/kg, po; type: ADME, organism-based; design: dose 10 mg/kg, time < 23 hr, route oral; conditions: in vivo; method in brief: as §3
# Liver microsome [46] = test: Drug level in rat liver microsomes treated with 5-(3-(Cyclopropylsulfonyl)phenyl)-3-(4-(methylsulfinyl)-phenyl)pyrazolo[1,5-a]pyridine at 10 uM after 1 hr by LC-MS/MS analysis; type: ADME
# Method in brief: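 Metabolites identified by LC-ESI-MS/MS after in vitro incubation with rat liver microsomes.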
structure (smiles),measurement,setting,value
CS(=O)(=O)c1ccc(-c2cnn3ccc(-c4cccc(S(C)(=O)=O)c4)cc23)cc1,IC50,Plasmodium falciparum [1],8 nM
same,selectivity ratio,[2],> 1000
same,selectivity ratio,[3],> 1000
same,selectivity ratio,[4],> 1000
same,selectivity ratio,[5],> 1000
same,Stability,Liver microsome [6],Stable
same,Stability,Liver microsome [7],Stable
same,Stability,[8],Stable
same,IC50,[9],> 33 µM
same,Activity,Plasmodium berghei [10],60%
same,MSD,Plasmodium berghei [11],4 days
same,concentration at 1 h,[12],7600 nM
same,concentration at 4 h,[13],486 nM
same,concentration at 24 h,[14],290 nM
same,half-life,[15],246 min
same,clearance,[16],13.9 mL/min/kg
same,Vd,[17],4.8 L/kg
same,half-life,[18],156 min
same,bioavailability,[19],1%
same,IC50,Plasmodium berghei [20],6.6 nM
CS(=O)(=O)c1ccc(-c2cnn3ccc(-c4cccc(S(=O)(=O)C5CC5)c4)nc23)cc1,IC50,Plasmodium falciparum [21],0.37 nM
same,IC50,Plasmodium falciparum [1],0.42 nM
same,Stability,Liver microsome [6],Stable
same,Stability,Liver microsome [7],Stable
same,Stability,[8],Stable
same,Activity,Plasmodium berghei [10],86%
same,MSD,Plasmodium berghei [11],7 days
same,concentration at 1 h,[12],169 nM
same,concentration at 4 h,[13],145 nM
same,concentration at 24 h,[14],< 10 nM
same,half-life,[22],468 min
same,bioavailability,[23],1%
same,half-life,[15],168 min
same,clearance,[16],1.1 mL/min/kg
same,Vd,[17],0.3 L/kg
same,IC50,Plasmodium berghei [20],0.61 nM
CS(=O)(=O)c1ccc(-c2cnn3ccc(-c4cccc(S(=O)(=O)C5CC5)c4)cc23)cc1,IC50,Plasmodium falciparum [21],2.4 nM
same,IC50,Plasmodium falciparum [1],2.7 nM
same,Stability,Liver microsome [6],Stable
same,Stability,Liver microsome [7],Stable
same,Stability,[8],Stable
same,Activity,Plasmodium berghei [10],71%
same,MSD,Plasmodium berghei [11],7 days
same,concentration at 1 h,[12],697 nM
same,concentration at 4 h,[13],1060 nM
same,Drug uptake,Blood [24],BLD
same,half-life,[25],342 min
same,bioavailability,[26],61%
same,half-life,[27],162 min
same,clearance,[28],3.5 mL/min/kg
same,Vd,[29],0.8 L/kg
same,Drug metabolism,Blood [30],metabolite_detected
same,Cmax,[31],25 ng/mL
same,Tmax,[32],2 h
same,Cmax,[33],106 ng/mL
same,Tmax,[34],2 h
same,Cmax,[35],467 ng/mL
same,Tmax,[36],2 h
same,Cmax,[37],2600 ng/mL
same,Tmax,[38],4 h
same,Cmax,[39],7430 ng/mL
same,Tmax,[40],8 h
same,AUC(0-t) at 23 h,[41],78300 ng·h/mL
same,AUC(0-t) at 8 h,[42],139 ng·h/mL
same,AUC(0-t) at 23 h,[43],1010 ng·h/mL
same,AUC(0-t) at 23 h,[44],3200 ng·h/mL
same,AUC(0-t) at 23 h,[45],24800 ng·h/mL
same,IC50,Plasmodium berghei [20],20 nM
same,Drug metabolism,Liver microsome [46],metabolite_detected
